# Experimental data: ChEMBL document CHEMBL3045883, “Antifungal effects of different organic extracts from Melia azedarach L. on phytopathogenic fungi and their isolated active components” (J Agric Food Chem, 2003)
# Columns and labels:
# Fusarium verticillioides [1] = assay: Antifungal activity against Fusarium verticillioides assessed as growth inhibition at 0.8 mg/mL after 48 hr by inverted light microscopic analysis; type: functional; conditions: read-out: GI
# Summary of the method: (§1)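 Broth microdilution: F. verticillioides conidia, 4 days old, from a monosporic culture, in glucose-mineral salts medium at 1 × 10^5 conidia/mL. Pure compounds in DMSO added to wells in duplicate ([…]; final DMSO 2–4%). Controls were spore wells with or without DMSO. Percent growth (0–100) scored visually by inverted light microscope, always by the same operator. IC50 derived by Probit analysis.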
# Fusarium verticillioides [2] = assay: Antifungal activity against Fusarium verticillioides assessed as growth inhibition after 48 hr by inverted light microscopic analysis; type: functional, organism-based; summary of the method: as §1
# Fusarium verticillioides [3] = assay: Antifungal activity against Fusarium verticillioides assessed as growth inhibition at 0.6 mg/mL after 48 hr by inverted light microscopic analysis; type: functional; conditions: read-out: GI; summary of the method: as §1
# Fusarium verticillioides [4] = assay: Fungistatic activity against Fusarium verticillioides after 48 hr by broth microdilution method; type: functional; summary of the method: as §1
# Fusarium verticillioides [5] = assay: Antifungal activity against Fusarium verticillioides assessed as growth inhibition at 0.2 mg/mL after 48 hr by inverted light microscopic analysis; type: functional; conditions: read-out: GI; summary of the method: as §1
# Fusarium verticillioides [6] = assay: Antifungal activity against Fusarium verticillioides assessed as growth inhibition at 0.4 mg/mL after 48 hr by inverted light microscopic analysis; type: functional; conditions: read-out: GI; summary of the method: as §1
Structure (SMILES),inhibition of growth at 800 µg/mL (Fusarium verticillioides [1]) [%],IC50 (Fusarium verticillioides [2]) [µg/mL],growth inhibition (GI) (Fusarium verticillioides [2]),inhibition of growth at 600 µg/mL (Fusarium verticillioides [3]) [%],MIC (Fusarium verticillioides [4]) [µg/mL],inhibition of growth at 200 µg/mL (Fusarium verticillioides [5]) [%],inhibition of growth at 400 µg/mL (Fusarium verticillioides [6]) [%]
COc1cc(C2OCC3C(c4ccc(O)c(OC)c4)OCC23)ccc1O (racemic) [(+/-)-PINORESINOL],40,760,Dose-dependent effect,20,1000,–,–
COc1cc(/C=C/C=O)ccc1O [CONIFERYL ALDEHYDE],–,240,Dose-dependent effect,–,400,20,–
COc1cc(C=O)ccc1O [VANILLIN],–,300,Dose-dependent effect,–,600,20,65
